What is called EC50 is the concentration giving half of the maximal effect. As a reminder, the Tmax is the time at which the peak concentration occurs.

Data set [1] has as its target T1, S1P1 receptor (Homo sapiens, UniProt P21453). The experiment in a line: Ca2+ mobilization assay. The format is cell-based.
The target in data set [2] is T2, S1P2 receptor (Homo sapiens, UniProt O95136). Put plainly: Impedance-based analysis of S1P2 receptor signaling in CHO-hS1P2 cells. The format is cell-based. To be noted: 0.05-5000 nM.
For data set [3], the system named is rat trachea. The experiment in a line: Isometric force development, isolated rat tracheal rings.
In data set [4] the target is T1, S1P1 receptor. The format is biochemical.
In data set [5] the test system is C57BL/6 mice. The experiment in a line: Lymphocyte count and plasma concentration in mice. The format is in vivo, mouse. As to conditions: three repeated doses of 6 mg·kg^‐1·day^‐1, day 0 vs day 2 (data not shown).
For data set [6], the system named is spontaneous hypertensive rats. Put plainly: Blood pressure and heart rate by telemetry in conscious SHR. The format is in vivo, rat.
Data set [7] relates to human bronchi. The experiment in a line: Isometric force development, isolated human bronchial rings.
Data set [8] deals with T1, S1P1 receptor. The format is biochemical. The source holds these as a separate data set.
Data set [9] addresses T3, human S1P4 receptor (Homo sapiens, UniProt O95977).
T3 sequence (O95977 1-384): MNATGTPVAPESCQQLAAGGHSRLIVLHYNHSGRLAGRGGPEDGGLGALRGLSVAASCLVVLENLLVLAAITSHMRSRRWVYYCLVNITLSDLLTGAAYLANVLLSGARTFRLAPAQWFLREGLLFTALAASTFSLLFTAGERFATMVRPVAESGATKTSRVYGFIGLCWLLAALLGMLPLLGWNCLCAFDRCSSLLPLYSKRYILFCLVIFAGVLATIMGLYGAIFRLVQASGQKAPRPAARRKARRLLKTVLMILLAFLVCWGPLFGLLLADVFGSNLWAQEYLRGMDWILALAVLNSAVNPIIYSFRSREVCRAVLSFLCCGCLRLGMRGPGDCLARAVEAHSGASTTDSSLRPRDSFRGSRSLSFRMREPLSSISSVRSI
The format is biochemical. The procedure, abridged: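 Membranes from CHO cells expressing recombinant human S1P4 were used for (35S)-GTPγS binding as a measure of G protein activation. EC50 was fitted with the compound's own maximal response as the top and the no-effect level of the lowest concentration as the bottom.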

Data set [10] deals with Wistar rats. The experiment in a line: In vivo lung function. Also on record: species or system rat. As to conditions: n = 10. Summed up:
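Male Wistar rats (200-250 g), acclimatised at least 7 days, were unrestrained, conscious and breathing spontaneously in whole-body plethysmograph chambers (calibrated with a 5 mL air injection), one rat per chamber. Baseline was recorded for 120 min. Single oral dosing used 0.25% methylcellulose/0.05% Tween 80 vehicle, followed by recording for 6 h.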

Data set [11] addresses human S1P3 receptor (Homo sapiens, UniProt Q99500). The format is biochemical.
Data set [12] relates to C57BL/6 mice. Put plainly: Mouse MOG33-55 EAE model with spinal cord histopathology. The format is in vivo. Summed up:
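EAE was induced in 6-week-old female C57BL/6JOlaHsd mice with 150 μg MOG33-55 in CFA, s.c. into both flanks under isoflurane, plus a pertussis toxin boost. Dosing was 6 mg·kg^‐1·day^‐1 or vehicle (0.25% methylcellulose, 0.05% Tween 80) from day 0 or day 14, with daily scoring 0–5. Spinal cords were taken after saline perfusion, formalin-fixed, and 4 μm sections stained with HE and cresyl violet/Luxol fast blue; naïve mice served as controls.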

The target in data set [13] is T1, S1P1 receptor. The experiment in a line: Ca2+ signaling in CHO cells expressing recombinant human S1P1 receptor. The format is cell-based.
For data set [14], the system named is Wistar rats. The experiment in a line: Blood lymphocyte count in rats after oral administration. The format is in vivo, rat.
Data set [15] has as its target T2, S1P2 receptor. The format is biochemical.
The nature of data set [16]: Compound concentrations in rat plasma. To be noted: for plasma concentration at time of maximal lymphocyte count reduction (6 hours): rats. The format is in vivo.
The subject of data set [17] is rat mesenteric arteries. Put plainly: Isometric force development, isolated rat mesenteric arteries. Summed up:
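After CO₂ euthanasia, two mesenteric artery rings (1.5 mm, 2nd and 3rd branch) were mounted on 20 μm wires in a wire myograph with modified Krebs-Henseleit buffer. Viability was checked with KCl 60 mmol/L. Endothelium was confirmed by acetylcholine (10^-5 mol/L) relaxation of rings precontracted with U46619 (10^-6 mol/L).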

Data set [18] has as its target human S1P5 receptor (Homo sapiens, UniProt Q9H228). The format is biochemical.
Setting [19] is: EC50 hS1P4, (35S)-GTPγS, CHO membranes, geometric mean, n = 2‐4.
Setting [20] is: percentage of maximal response induced by 1 or 10 μmol·L^‐1 S1P.

The structures appear in SMILES notation. “And” between values parts separate entries of the source, which are not always exact repeats. Equal entries are not always repeated. Where two headings read alike, the source gives them in different places. Where only a bound is given, the exact number is not on record here.

T2 sequence (O95136 whole entry): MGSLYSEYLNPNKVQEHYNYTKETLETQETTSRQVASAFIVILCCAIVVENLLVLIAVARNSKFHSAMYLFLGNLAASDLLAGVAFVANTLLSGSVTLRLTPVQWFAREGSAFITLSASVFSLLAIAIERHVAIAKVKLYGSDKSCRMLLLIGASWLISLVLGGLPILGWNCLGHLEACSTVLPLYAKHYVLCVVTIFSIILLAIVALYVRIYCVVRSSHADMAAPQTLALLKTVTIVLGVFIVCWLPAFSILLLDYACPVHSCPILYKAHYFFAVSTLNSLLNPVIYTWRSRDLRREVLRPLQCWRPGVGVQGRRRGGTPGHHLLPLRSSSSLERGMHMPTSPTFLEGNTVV
human S1P5 receptor, sequence (Q9H228 whole entry): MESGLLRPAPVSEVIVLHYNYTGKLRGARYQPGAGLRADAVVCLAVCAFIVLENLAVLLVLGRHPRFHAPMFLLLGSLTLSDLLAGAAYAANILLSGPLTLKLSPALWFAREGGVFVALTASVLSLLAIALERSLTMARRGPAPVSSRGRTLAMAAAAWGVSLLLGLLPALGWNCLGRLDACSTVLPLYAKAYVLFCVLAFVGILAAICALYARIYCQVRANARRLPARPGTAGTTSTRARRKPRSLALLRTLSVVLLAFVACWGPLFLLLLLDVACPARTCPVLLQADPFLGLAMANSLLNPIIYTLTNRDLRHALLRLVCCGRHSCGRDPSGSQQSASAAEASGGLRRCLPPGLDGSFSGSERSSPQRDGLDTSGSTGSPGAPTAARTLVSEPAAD
human S1P3 receptor, sequence (Q99500 whole entry): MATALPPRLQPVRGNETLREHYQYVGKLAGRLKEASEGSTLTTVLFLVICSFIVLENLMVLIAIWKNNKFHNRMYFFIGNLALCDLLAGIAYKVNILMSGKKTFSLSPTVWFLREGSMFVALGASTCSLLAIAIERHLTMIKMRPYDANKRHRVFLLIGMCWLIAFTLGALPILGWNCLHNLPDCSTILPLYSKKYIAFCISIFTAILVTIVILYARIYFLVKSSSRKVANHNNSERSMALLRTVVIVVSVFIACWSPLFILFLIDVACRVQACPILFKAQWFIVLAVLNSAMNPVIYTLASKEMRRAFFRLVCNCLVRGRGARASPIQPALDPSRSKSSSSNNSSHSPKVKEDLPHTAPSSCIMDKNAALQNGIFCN
T1 sequence (P21453 whole entry): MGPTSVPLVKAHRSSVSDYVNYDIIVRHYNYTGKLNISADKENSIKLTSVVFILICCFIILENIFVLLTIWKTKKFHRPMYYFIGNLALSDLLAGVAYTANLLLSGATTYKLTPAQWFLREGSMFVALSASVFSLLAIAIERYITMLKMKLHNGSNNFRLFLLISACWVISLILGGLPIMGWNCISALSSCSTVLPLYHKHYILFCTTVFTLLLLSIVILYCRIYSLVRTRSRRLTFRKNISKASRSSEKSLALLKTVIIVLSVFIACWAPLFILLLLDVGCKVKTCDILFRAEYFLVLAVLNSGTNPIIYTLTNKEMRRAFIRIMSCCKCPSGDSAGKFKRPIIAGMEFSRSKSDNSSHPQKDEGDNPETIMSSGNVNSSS

`CCc1cc(-c2noc(-c3cc(OC)nc(C4CCCC4)c3)n2)cc(C)c1OC[C@@H](O)CO` [Cenerimod, (S)‐3‐(4‐(5‐(2‐cyclopentyl‐6‐methoxypyridin‐4‐yl)‐1,2,4‐oxadiazol‐3‐yl)‐2‐ethyl‐6‐methylphenoxy)propane‐1,2‐diol]: the 50% effective concentration (EC50) in data set [1] is 1040 nM; in data set [4] it was 2 nM; in [9] (EC50 S1P4 receptor, (35S)-GTPγS, human recombinant receptor), 2100 nM; in data set [9] (setting [19]), 2130 nM; in [11], 228 nM; in [13], 124 nM. Moreover, the EC50 is greater than 10000 nM in data set [15] and 36 nM in data set [18]. Also, the “fold less potent in Ca^2+ signaling than in (35S)‐GTPγS assays” value in [1] (HUVEC) was “approximately 500 fold”. Moreover, in data set [2], the “S1P2 receptor agonist activity in more sensitive (cellular) assays” value is reported as “no S1P2 receptor agonist activity”. For the same molecule, the “contraction of upper and lower rat trachea” value in data set [3] (highest tested concentration 10 μmol·L^‐1, n = 4) is “complete lack of response”. For the same molecule, in [5], the compound accumulation result is given as “absence of compound accumulation”. In addition, the “effect on heart rate (HR)” value in data set [6] (30 mg·kg^‐1 single oral dose) was “no effect”. Moreover, in [6] (30 mg·kg^‐1 single oral dose, 48 hours observation period), the “decrease of mean arterial blood pressure (MAP)” value is reported as 9 ± 3 mmHg. Moreover, the “contraction of human bronchi” value in data set [7] (10 μmol·L^‐1) was “no contraction”. The “fold higher potency on the S1P1 receptor compared to the natural ligand S1P” value in [8] ((35S)-GTPγS EC50 ratio) was 16 fold. In addition, the Emax in data set [8] (read-out: E max (%) hS1P1) was 126%; in [9] (read-out: E max (%) hS1P4) it was 123%; in data set [11] (read-out: E max (%) hS1P3), 81%; in data set [18] (read-out: E max (%) hS1P5) it was 65%. In addition, in [10] (100 mg·kg^‐1 p.o., 4 hours evaluation period), the “Penh (index of bronchoconstriction) vs vehicle” value is reported as “did not increase”. Further, in data set [11] ((35S)-GTPγS EC50 ratio), the “fold less active at the S1P3 receptor than S1P” value is listed as “at least 2000 fold”. Also, the “fold less active at the S1P3 receptor than pFTY720” value in data set [11] ((35S)-GTPγS EC50 ratio) stood at 400 fold. Further, the “mice completely protected from disease development” value in [12] (6 mg·kg^‐1·day^‐1 from day 0 (preventive), n = 8) is on record as “Five out of eight”. Moreover, the “clinical score reached (maximum reduction), all treated mice” value in data set [12] (6 mg·kg^‐1·day^‐1 from day 14 (therapeutic), n = 8) came to 0.5. Besides, the “incidence and severity of spinal cord demyelination” value in data set [12] (preventive or therapeutic regimen, 6 mg·kg^‐1·day^‐1) was “equally reduced”. Besides, in [12] (preventive treatment 6 mg·kg^‐1·day^‐1, three of eight mice), the “maximal clinical score of the individual mice that developed disease” value is 2.5 and 3.0 and 0.5. Moreover, the “time to reach clinical score of 0.5 after treatment initiation, two mice” value in data set [12] (therapeutic treatment) is reported as no more than 11 days. In addition, the “single oral dose at which plateau of lymphocyte reduction is reached” value in [14] was 1 mg·kg^‐1. Besides, the “time until lymphocyte count returned to predose levels” value in data set [14] (1 mg·kg^‐1 single oral dose) is no more than 48 h. For the same molecule, the “decrease of blood lymphocyte count” value in data set [14] (1 mg·kg^‐1 single oral dose, P < .001) is listed as 63 ± 4%. The “blood lymphocyte count after dosing” value in data set [14] (1 mg·kg^‐1 single oral dose, from 7900 ± 690 before dosing) is 2900 ± 370 lymphocytes/μL. Further, the figures for the “time until lymphocyte count returned to physiological levels after the last dose” value in data set [14] (1 mg·kg^‐1·day^‐1 oral for 7 days (data not shown)) and in data set [14] (3 mg·kg^‐1·day^‐1 oral for 7 days (data not shown)) were no more than 2 days and no more than 4 days, respectively. Also, the “reduction of blood lymphocyte count at 48 hours” value in data set [14] (3 mg·kg^‐1 single oral dose) was “more than 40%”. The “reduction of peripheral blood lymphocyte count after 48 hours” value in data set [14] (10 mg·kg^‐1 single oral dose) worked out at 65 ± 3%. Besides, the “agonist activity on the S1P2 receptor” value in data set [15] (up to the highest tested concentration (10 μmol·L^‐1)) was “no detectable agonist activity”. In data set [16] (4 hours after oral administration of 100 mg·kg^‐1, Wistar rats (Penh study)), this molecule displayed a plasma concentration of 4.4 ± 0.6 μg·mL^‐1. For the same molecule, in data set [16] (Wistar, rat, plasma, po), the Tmax is 3 h. Further, the “plasma concentration at time of maximal lymphocyte count reduction (6 hours)” value in [16] (1 mg·kg^‐1 single oral dose) is reported as 41 ± 2 ng·mL^‐1; in data set [16] (10 mg·kg^‐1 single oral dose), 869 ± 73 ng·mL^‐1. Further, the “contraction of rat mesenteric arteries” value in data set [17] (10 μmol·L^‐1, n = 4) is on record as “did not contract”. In addition, the “fold less potent on the S1P5 receptor than pFTY720” value in data set [18] ((35S)-GTPγS EC50 ratio) is recorded as 70 fold. The “fold more potent on the S1P5 receptor than the natural ligand S1P” value in data set [18] ((35S)-GTPγS EC50 ratio) was “twofold”.
As for `CCCCCCCCc1ccc(CCC(N)(CO)CO)cc1` [FTY720, reference compound], the “decrease of heart rate (HR)” value in [6] (3 mg·kg^‐1 single oral dose) stood at 26 ± 8 bpm. The “increase of mean arterial blood pressure (MAP)” value in data set [6] (3 mg·kg^‐1 single oral dose, 48 hours observation period) is on record as 12 ± 2 mmHg. Also, the “Penh (index of bronchoconstriction) vs vehicle” value in data set [10] (3 or 10 mg·kg^‐1 p.o. single dose) was “significant dose‐dependent increases”.
In the case of `CCCCCCCCCCCCC/C=C/[C@@H](O)[C@@H](N)COP(=O)(O)O` [S1P, Sphingosine‐1‐phosphate, reference compound], the values for the EC50 in data set [1], in data set [9] (setting [19]) and in data set [11] were 34 nM, 60 nM and 0.1 nM, respectively. In addition, in data set [3] (1 μmol·L^‐1, in presence of Ca^2+ (2.5 mmol·L^‐1), n = 3), the “constriction of lower rat trachea” value was “induced lower rat trachea constriction”.
For `CCCCCCCOc1ccc(CCC(N)(CO)COP(=O)(O)O)cc1C(F)(F)F` (stereo not drawn) [p-amiselimod (pMT-1303)], in [3] (lower rat trachea, 1 μmol·L^‐1 and 10 μmol·L^‐1), the rat trachea constriction result is reported as “induced effective rat trachea constriction”.
Regarding `CCCCCCCCc1ccc(CCC(N)(CO)COP(=O)(O)O)cc1` (stereo not drawn) [pFTY720, reference compound], the “contraction of upper and lower rat trachea” value in data set [3] (10, 100 or 1000 nmol·L^‐1, n = 4) is “concentration‐dependent contractile response”. In addition, the “E max contraction of human bronchi” value in [7] (% of reference contraction to KCl (50 mmol·L^‐1), mean ± SEM, n = 4) is reported as 86.5 ± 20.2%. The “pEC50 contraction of human bronchi” value in [7] (mean ± SEM, n = 4) is 6.4 ± 0.5. In addition, in [9] (setting [20]), the “E max (%) hS1P4” value is reported as 109%. Further, the EC50 in [9] (read-out: EC50 hS1P4, (35S)-GTPγS, CHO membranes, geometric mean, n = 2‐4) is 64 nM. In data set [15] (setting [20]), the “E max (%) hS1P2” value is recorded as 11%. Also, in data set [17] (1, 10 or 100 nmol·L^‐1, n = 4), the “contraction of rat mesenteric arteries” value was “concentration‐dependent contraction”. Moreover, the “E max (%) hS1P5” value in [18] (setting [20]) was determined as 43%.

The values above are taken from PMC5723703 (Pharmacology Research & Perspectives, 2017).
